# Active and inactive are the calls of the source. The calls are words filed in the database; no cut-off is given here.
# Columns and labels:
# [1] = test system: THP-1; assay: Antiinflammatory activity in human THP1 cells assessed as inhibition of LPS-induced TNFalpha production by PLAP reporter assay; type: functional, cell-based
# Method in brief: (§1)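 Stably transfected PLAP reporter lines (TNFα-promoter/5'-UTR-PLAP in THP-1-33; β-actin-promoter-PLAP in B164), kept in RPMI1640 with 10% heat-inactivated endotoxin-free FBS and G418 1 mg/mL. Seeded at 1.0×10^4 cells/well, preincubated with compound 30 min, then stimulated with LPS 100 ng/ml (E. coli 0127:B08 or 011:B4). After 24-48 h, supernatant alkaline phosphatase activity read; IC50 reported.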
# [2] = Antiinflammatory activity in human B164 cells assessed as inhibition of LPS-induced Actin production by PLAP reporter assay; type: functional, cell-based; method in brief: as §1
# [3] = Metabolic stability in mouse plasma after 2 hrs; type: ADME, cell-free; conditions: read-out: Stability
# Method in brief: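 Compound at 50 μg/ml or 50 μM in freshly prepared heparinized mouse blood, incubated at 37 °C for 0, 30 and 120 min. Each sample extracted with MeOH containing 0.2% perchloric acid. Analyzed by reverse-phase HPLC, 30% acetonitrile in KH2PO4 buffer pH 3.5. Parent peak area at each time expressed as % of the 0 min area.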
# [4] = Clearance in BALB/c mouse at 3 mg/kg, iv; type: ADME, organism-based; parameters: dose 3 mg/kg, route intravenous; conditions: in vivo
# Method in brief: (§2)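 Single intravenous dose given to BALB/c mice. Parent drug levels were measured in plasma over time after dosing. CL, VDss, t1/2 and AUC were derived from these plasma levels. AUC is reported normalised to dose, […].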
# [5] = Volume of distribution at steady state in BALB/c mouse at 3 mg/kg, iv; type: ADME, organism-based; parameters: dose 3 mg/kg, route intravenous; conditions: in vivo, read-out: Vdss; method in brief: as §2
# [6] = Half life in BALB/c mouse at 3 mg/kg, iv; type: ADME, organism-based; parameters: route intravenous, dose 3 mg/kg; conditions: in vivo; method in brief: as §2
# [7] = test system: Mus musculus; assay: Normalised AUC in BALB/c mouse at 3 mg/kg, iv; type: ADME, organism-based; parameters: dose 3 mg/kg, route intravenous; conditions: in vivo; method in brief: as §2
# [8] = test system: U-937; assay: Antiinflammatory activity in human U937 cells assessed as inhibition of LPS-induced TNFalpha production by ELISA; type: functional, cell-based
# [9] = test system: U-937; assay: Antiinflammatory activity in human U937 cells assessed as inhibition of LPS-induced Actin production by ELISA; type: functional, cell-based
# [10] = species: Mus musculus; assay: Antiinflammatory activity in mouse assessed as inhibition of LPS-induced IL6 production; type: functional, organism-based
# Method in brief: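 Mice given compound together with LPS by tail-vein injection in 10% cyclodextrin. Blood collected 3 h later and plasma IL-6 measured by ELISA. Mean with SEM, n = 6-8. Compared against the LPS-treated control group by Dunnett's post hoc test, P<0.05.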
Compound,IC50 [1] [nM],IC50 [2] [nM],further results
COc1cc(O)c2c(c1)/C=C/C[C@H](O)[C@H](O)/C=C\[C@@H](Cc1ccccc1)[C@H](C)OC2=O,> 10000,> 10000,
COc1cc(O)c2c(c1)/C=C/C[C@H](O)[C@H](O)C(=O)C1CC1OC2=O (stereo not given in full),> 10000,> 10000,
CC[C@H]1C/C=C\C(=O)[C@@H](O)[C@@H](O)C/C=C/c2cc(OC)cc(O)c2C(=O)O1,59,2440,
COc1cc(O)c2c(c1)/C=C/C[C@H](O)[C@H](O)C(=O)/C=C\C[C@H](C)OC2=O,11,2370,clearance [4]: 710 mL/min/kg; Vd [5]: 3.3 L/kg; half-life [6]: 0.05 h; AUC/dose [7]: 23.8 ng·h/mL/(mg/kg); remaining at 2 h [3]: 2%
COc1cc(O)c2c(c1)/C=C/C[C@@H](O)[C@@H](O)C(=O)/C=C\C[C@@H](C)OC2=O,2620,4980,
COc1cc(O)c2c(c1)/C=C/C[C@H](O)[C@H](O)C(=O)/C=C\CCOC2=O,69,2800,
COc1cc(O)c2c(c1)/C=C/C[C@H](O)[C@H](O)/C=C\[C@H](C)[C@@H](C)OC2=O,> 10000,> 10000,
CC[C@@H]1/C=C\[C@@H](O)[C@@H](O)C/C=C/c2cc(OC)cc(O)c2C(=O)O[C@H]1C,,,inhibition [8]: inactive; inhibition [9]: inactive
COc1cc(O)c2c(c1)/C=C/C[C@H](O)[C@H](O)/C=C\[C@@H](C)CNC2=O,259,> 10000,
COc1cc(O)c2c(c1)/C=C/C[C@H](O)[C@H](O)C(=O)/C=C\C[C@@H](C)OC2=O,1050,7060,
COc1cc(O)c2c(c1)/C=C/C[C@H](O)[C@H](O)C(=O)/C=C\C[C@H](C(F)(F)F)OC2=O,31,1330,
COc1ccc(CO[C@@H]2/C=C\C(=O)[C@@H](O)[C@@H](O)C/C=C/c3cc(OC)cc(O)c3C(=O)O[C@H]2C)cc1,888,> 10000,
COc1cc(O)c2c(c1)/C=C/C[C@H](O)[C@H](O)C(=O)/C=C\[C@@H](C)[C@H](C)OC2=O,136,> 10000,clearance [4]: 91.8 mL/min/kg; Vd [5]: 1.69 L/kg; half-life [6]: 3.44 h; AUC/dose [7]: 181 ng·h/mL/(mg/kg); remaining at 2 h [3]: > 80%; inhibition [10]: Active
COc1cc(O)c2c(c1)/C=C/C[C@H](O)[C@H](O)/C=C\[C@@H](C)COC2=O,203,> 10000,
COc1cc(O)c2c(c1)/C=C/C[C@H](O)[C@H](O)C(=O)/C=C\[C@H](OC)[C@H](C)OC2=O,239,7600,remaining at 2 h [3]: 25%
COc1cc(O)c2c(c1)/C=C/C[C@H](O)[C@H](O)C(=O)/C=C\[C@H]1CCC[C@H]1OC2=O,4000,> 30000,remaining at 2 h [3]: 34%

# Second part, led by results:
IC50 [1] [nM],IC50 [2] [nM],Compound,further results
667,3000,COc1cc(O)c2c(c1)/C=C/C[C@H](O)[C@H](O)C(=O)/C=C\[C@@H]1CCC[C@@H]1OC2=O,remaining at 2 h [3]: 77%
> 10000,> 10000,COc1cc(O)c2c(c1)/C=C/C[C@H](O)[C@H](O)/C=C\C(C)(C)COC2=O,
5210,8470,CC[C@@H]1C/C=C\C(=O)[C@@H](O)[C@@H](O)C/C=C/c2cc(OC)cc(O)c2C(=O)O1,
200,> 10000,COc1cc(O)c2c(c1)/C=C/C[C@H](O)[C@H](O)/C=C(\F)[C@@H](C)[C@H](C)NC2=O,
3690,4410,COc1cc(O)c2c(c1)/C=C/C[C@H](O)[C@H](O)C(=O)/C=C\C[C@H](c1ccccc1)OC2=O,
9000,> 10000,COc1cc(O)c2c(c1)/C=C/C[C@H](O)[C@H](O)/C=C\[C@@H](CC(F)(F)F)[C@H](C)OC2=O,
1140,> 10000,COc1cc(O)c2c(c1)/C=C/C[C@H](O)[C@H](O)/C=C\[C@H](C)[C@H](C)OC2=O,

# Source: ChEMBL document CHEMBL1154317, “Discovery of a potent, metabolically stabilized resorcylic lactone as an anti-inflammatory lead” (Bioorg Med Chem Lett, 2009)
